From ChEMBL document CHEMBL1145173, “Stereoselective synthesis of [L-Arg-L/D-3-(2-naphthyl)alanine]-type (E)-alkene dipeptide isosteres and its application to the synthesis and biological evaluation of pseudopeptide analogues of the CXCR4 antagonist FC131” (J Med Chem, 2005) come the findings set out here.

Where a SMILES comes first, the peptide text is derived from it. Some results are limits rather than exact numbers.

Test [1] relates to MT4. As to the kind of experiment: Effective concentration against HIV-induced cytopathogenicity in MT-4 cells. The class given is functional, cell-based. The conditions noted are these: Homo sapiens.
Test [2] concerns the target C-X-C chemokine receptor type 4 (Homo sapiens, UniProt P61073). As to the kind of experiment: Inhibition of [125I]SDF-1 binding to C-X-C chemokine receptor type 4 expressed in CHO cells. The class given is cell-based.
For test [3], the system named is MT4. Briefly: Cytotoxic concentration against the mock infected MT-4 cells. The conditions noted are these: Homo sapiens. The class given is functional. The method in brief:
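MT-4 cells (RPMI 1640, 10% heat-inactivated FCS, penicillin/streptomycin) without virus, 1.5×10^4 cells/well, exposed to graded compound concentrations for 5 days at 37 °C in CO₂; viable cells counted by MTT method; CC₅₀ from loss of viability; mean of at least three independent experiments.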

Chain of C-X-C chemokine receptor type 4 (P61073 whole entry): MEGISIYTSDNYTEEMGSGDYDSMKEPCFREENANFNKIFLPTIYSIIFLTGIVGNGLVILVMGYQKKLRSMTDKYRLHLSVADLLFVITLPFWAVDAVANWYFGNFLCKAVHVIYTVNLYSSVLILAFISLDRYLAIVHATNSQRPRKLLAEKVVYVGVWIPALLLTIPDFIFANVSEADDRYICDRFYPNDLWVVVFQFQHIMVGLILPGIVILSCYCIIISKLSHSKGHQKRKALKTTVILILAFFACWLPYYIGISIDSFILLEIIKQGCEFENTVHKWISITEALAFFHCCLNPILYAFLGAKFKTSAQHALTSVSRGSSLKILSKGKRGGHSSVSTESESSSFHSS

The compound `N=C(N)NCCC[C@@H]1NC(=O)[C@@H](Cc2ccc(O)cc2)NC(=O)NC(=O)[C@@H](Cc2ccc3ccccc3c2)/C=C\[C@H](CCCN=C(N)N)NC1=O` returned a 50% effective concentration (EC50) in test [1] of 2400 nM. Moreover, the IC50 in test [2] was more than 31000 nM. Moreover, the CC50 in test [3] was more than 100000 nM.

In turn, `N=C(N)NCCC[C@@H]1NC(=O)[C@@H](Cc2ccc(O)cc2)NC(=O)CNC(=O)[C@@H](Cc2ccc3ccccc3c2)NC(=O)[C@H](CCCN=C(N)N)NC1=O` showed a 50% effective concentration (EC50) in test [1] of 1900 nM. Also, the CC50 in test [3] is more than 100000 nM.

In turn, `N=C(N)NCCC[C@@H]1NC(=O)[C@@H](Cc2ccc(O)cc2)NC(=O)CNC(=O)[C@H](Cc2ccc3ccccc3c2)/C=C\[C@H](CCCN=C(N)N)NC1=O` gave a concentration giving a half-maximal response (EC50) in test [1] of 9100 nM. The compound also came in with an IC50 in test [2] of 21000 nM. Also, the CC50 in test [3] is more than 100000 nM.

Turning to `NC(N)=NCCC[C@@H]1NC(=O)[C@H](CCCN=C(N)N)NC(=O)[C@@H](Cc2ccc(O)cc2)NC(=O)C/C=C/[C@H](Cc2ccc3ccccc3c2)NC1=O`, the EC50 in test [1] worked out at 2400 nM. For the same compound, in test [2], the IC50 amounted to 180 nM. This compound had a CC50 in test [3] of more than 100000 nM.

`N=C(N)NCCC[C@@H]1NC(=O)[C@@H](Cc2ccc(O)cc2)NC(=O)CNC[C@H](Cc2ccc3ccccc3c2)NC(=O)[C@H](CCCN=C(N)N)NC1=O`: the response in test [1] was half-maximal at 980 nM (EC50). Also, in test [2], the IC50 stood at 32 nM. Also, the CC50 in test [3] was more than 100000 nM.

Take `N=C(N)NCCC[C@@H]1NC(=O)[C@@H](Cc2ccc(O)cc2)NC(=O)NC(=O)[C@H](Cc2ccc3ccccc3c2)NC(=O)[C@H](CCCN=C(N)N)NC1=O`: the EC50 in test [1] came out at 73 nM. In test [2], this compound yielded an IC50 of 4.5 nM. This compound displayed a CC50 in test [3] of more than 100000 nM.

On to `NCCCC[C@@H]1NC(=O)[C@H](CCCN=C(N)N)NC(=O)[C@H](Cc2ccc(O)cc2)NC(=O)[C@@H](NC(=O)[C@H](Cc2ccc3ccccc3c2)NC(=O)[C@H](CCCN=C(N)N)NC(=O)[C@@H](N)CCCN=C(N)N)CSSC[C@@H](C(=O)N[C@@H](CCCN=C(N)N)C(=O)O)NC(=O)[C@H](CCCNC(N)=O)NC(=O)[C@H](CCCN=C(N)N)NC(=O)[C@H](Cc2ccc(O)cc2)NC(=O)[C@@H]2CCCN2C(=O)[C@@H](CCCCN)NC1=O` (HELM PEPTIDE1{R.R.[O=C([C@H](Cc1ccc2ccccc2c1)N[*:1])[*:2]].C.Y.R.K.[dK].P.Y.R.[Cit].C.R}$PEPTIDE1,PEPTIDE1,4:R3-13:R3$$$V2.0) [listing 1 of 2 here], for which, in test [1], it took 35 nM to reach a half-maximal effect (EC50). For the same compound, the half-inhibitory concentration (IC50) in test [2] came to 3.9 nM.

Compound `NCCCC[C@@H]1NC(=O)[C@H](CCCN=C(N)N)NC(=O)[C@H](Cc2ccc(O)cc2)NC(=O)[C@@H](NC(=O)[C@H](Cc2ccc3ccccc3c2)NC(=O)[C@H](CCCN=C(N)N)NC(=O)[C@@H](N)CCCN=C(N)N)CSSC[C@@H](C(=O)N[C@@H](CCCN=C(N)N)C(=O)O)NC(=O)[C@H](CCCNC(N)=O)NC(=O)[C@H](CCCN=C(N)N)NC(=O)[C@H](Cc2ccc(O)cc2)NC(=O)[C@@H]2CCCN2C(=O)[C@@H](CCCCN)NC1=O` (HELM PEPTIDE1{R.R.[O=C([C@H](Cc1ccc2ccccc2c1)N[*:1])[*:2]].C.Y.R.K.[dK].P.Y.R.[Cit].C.R}$PEPTIDE1,PEPTIDE1,4:R3-13:R3$$$V2.0) [listing 2 of 2 here] returned a half-maximal cytotoxic concentration (CC50) in test [3] of more than 10000 nM.

In test [1], `Cc1cn([C@H]2C[C@H](N=[N+]=[N-])[C@@H](CO)O2)c(=O)[nH]c1=O` [ZIDOVUDINE] had an EC50 of 18 nM. The compound further displayed a CC50 in test [3] of 57000 nM.

As a reminder, the EC50 is the midpoint of the concentration-response curve. Higher therefore signals weaker potency. The term IC50 denotes the midpoint of a concentration-inhibition curve. A higher IC50 goes with lower potency. For orientation: CC50 means the concentration at which the toxic effect on the cells reaches its halfway point. Read a low CC50 as harm at low concentration.
